Measured values from ChEMBL document CHEMBL5058577, “EUbOPEN Chemogenomics Library 2 (Multiplex)” (2022).

Test system: HEK-293T
Experiment: Multiplex assay against HEK293T
Assay type: toxicity, cell-based
Details: human
Method in brief: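 With compound added, live cells were imaged on a CQ1 microscope at 37°C and 5% CO2; staining with Hoechst33342, BioTracker Green Microtubule Cytoskeleton Dye, MitoTracker Red and Annexin V Alexa Fluor 680 had been done at seeding. The CellPathfinder machine-learning gating scheme split cells into Hoechst high-intensity objects or normal cells, normal cells into healthy, pyknosed or fragmented nuclei, and pyknosed cells into mitotic or apoptotic. The tubulin, mitochondrial-mass and membrane-permeability phenotypes are per cents of healthy-nucleus cells.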

[1] = 12 h, 1 µM, compound concentration 1 uM, replicate 1
[2] = 12 h, 1 µM, compound concentration 1 uM, replicate 2
[3] = 12 h, 10 µM, compound concentration 10 uM, replicate 1
[4] = 12 h, 10 µM, compound concentration 10 uM, replicate 2
[5] = 24 h, 1 µM, compound concentration 1 uM, replicate 1
[6] = 24 h, 1 µM, compound concentration 1 uM, replicate 2
[7] = 24 h, 10 µM, compound concentration 10 uM, replicate 1
[8] = 24 h, 10 µM, compound concentration 10 uM, replicate 2
[9] = 48 h, 1 µM, compound concentration 1 uM, replicate 1
[10] = 48 h, 1 µM, compound concentration 1 uM, replicate 2
[11] = 48 h, 10 µM, compound concentration 10 uM, replicate 1
[12] = 48 h, 10 µM, compound concentration 10 uM, replicate 2

Structure (SMILES): CC(C)COc1ccc(CNC(=O)N(Cc2ccc(F)cc2)C2CCN(C)CC2)cc1 [PIMAVANSERIN]
- Population Apoptotic (%) [1]: 39%
- Population Fragmented Nuclei (%) [1]: 5%
- Population Healthy Nuclei (%) [1]: 82%
- Population Hoechst High Intensity Objects (%) [1]: 6%
- Population Membrane Permeable-Phenotype (%) [1]: 0%
- Population Mitochondria Different-Phenotype (%) [1]: 50%
- Population Mitotic Cells (%) [1]: 60%
- Population Normal (%) [1]: 93%
- Population Pyknosed Nuclei (%) [1]: 11%
- Population Tubulin-Different-Phenotype (%) [1]: 49%
- Total Cell Count [1]: 430
- Population Apoptotic (%) [2]: 54%
- Population Fragmented Nuclei (%) [2]: 7%
- Population Healthy Nuclei (%) [2]: 74%
- Population Hoechst High Intensity Objects (%) [2]: 11%
- Population Mitochondria Different-Phenotype (%) [2]: 68%
- Population Mitotic Cells (%) [2]: 46%
- Population Normal (%) [2]: 88%
- Population Pyknosed Nuclei (%) [2]: 18%
- Population Tubulin-Different-Phenotype (%) [2]: 35%
- Total Cell Count [2]: 311
- Population Apoptotic (%) [3]: 62%
- Population Fragmented Nuclei (%) [3]: 10%
- Population Healthy Nuclei (%) [3]: 60%
- Population Hoechst High Intensity Objects (%) [3]: 19%
- Population Membrane Permeable-Phenotype (%) [3]: 0%
- Population Mitochondria Different-Phenotype (%) [3]: 89%
- Population Mitotic Cells (%) [3]: 37%
- Population Normal (%) [3]: 80%
- Population Pyknosed Nuclei (%) [3]: 28%
- Population Tubulin-Different-Phenotype (%) [3]: 81%
- Total Cell Count [3]: 285
- Population Apoptotic (%) [4]: 79%
- Population Fragmented Nuclei (%) [4]: 7%
- Population Healthy Nuclei (%) [4]: 64%
- Population Hoechst High Intensity Objects (%) [4]: 25%
- Population Mitochondria Different-Phenotype (%) [4]: 87%
- Population Mitotic Cells (%) [4]: 20%
- Population Normal (%) [4]: 74%
- Population Pyknosed Nuclei (%) [4]: 27%
- Population Tubulin-Different-Phenotype (%) [4]: 66%
- Total Cell Count [4]: 237
- Population Apoptotic (%) [5]: 33%
- Population Fragmented Nuclei (%) [5]: 9%
- Population Healthy Nuclei (%) [5]: 77%
- Population Hoechst High Intensity Objects (%) [5]: 6%
- Population Membrane Permeable-Phenotype (%) [5]: 2%
- Population Mitochondria Different-Phenotype (%) [5]: 42%
- Population Mitotic Cells (%) [5]: 66%
- Population Normal (%) [5]: 93%
- Population Pyknosed Nuclei (%) [5]: 13%
- Population Tubulin-Different-Phenotype (%) [5]: 40%
- Total Cell Count [5]: 553
- Population Apoptotic (%) [6]: 48%
- Population Fragmented Nuclei (%) [6]: 4%
- Population Healthy Nuclei (%) [6]: 82%
- Population Hoechst High Intensity Objects (%) [6]: 8%
- Population Membrane Permeable-Phenotype (%) [6]: 0%
- Population Mitochondria Different-Phenotype (%) [6]: 55%
- Population Mitotic Cells (%) [6]: 51%
- Population Normal (%) [6]: 91%
- Population Pyknosed Nuclei (%) [6]: 12%
- Population Tubulin-Different-Phenotype (%) [6]: 30%
- Total Cell Count [6]: 394
- Population Apoptotic (%) [7]: 81%
- Population Fragmented Nuclei (%) [7]: 10%
- Population Healthy Nuclei (%) [7]: 57%
- Population Hoechst High Intensity Objects (%) [7]: 27%
- Population Membrane Permeable-Phenotype (%) [7]: 0%
- Population Mitochondria Different-Phenotype (%) [7]: 94%
- Population Mitotic Cells (%) [7]: 18%
- Population Normal (%) [7]: 72%
- Population Pyknosed Nuclei (%) [7]: 31%
- Population Tubulin-Different-Phenotype (%) [7]: 77%
- Total Cell Count [7]: 285
- Population Apoptotic (%) [8]: 84%
- Population Fragmented Nuclei (%) [8]: 12%
- Population Healthy Nuclei (%) [8]: 54%
- Population Hoechst High Intensity Objects (%) [8]: 34%
- Population Mitochondria Different-Phenotype (%) [8]: 100%
- Population Mitotic Cells (%) [8]: 15%
- Population Normal (%) [8]: 65%
- Population Pyknosed Nuclei (%) [8]: 32%
- Population Tubulin-Different-Phenotype (%) [8]: 69%
- Total Cell Count [8]: 215
- Population Apoptotic (%) [9]: 27%
- Population Fragmented Nuclei (%) [9]: 13%
- Population Healthy Nuclei (%) [9]: 77%
- Population Hoechst High Intensity Objects (%) [9]: 5%
- Population Membrane Permeable-Phenotype (%) [9]: 1%
- Population Mitochondria Different-Phenotype (%) [9]: 31%
- Population Mitotic Cells (%) [9]: 72%
- Population Normal (%) [9]: 94%
- Population Pyknosed Nuclei (%) [9]: 8%
- Population Tubulin-Different-Phenotype (%) [9]: 33%
- Total Cell Count [9]: 869
- Population Apoptotic (%) [10]: 48%
- Population Fragmented Nuclei (%) [10]: 9%
- Population Healthy Nuclei (%) [10]: 84%
- Population Membrane Permeable-Phenotype (%) [10]: 0%
- Population Mitochondria Different-Phenotype (%) [10]: 33%
- Population Mitotic Cells (%) [10]: 51%
- Population Pyknosed Nuclei (%) [10]: 6%
- Population Tubulin-Different-Phenotype (%) [10]: 21%
- Total Cell Count [10]: 601
- Population Apoptotic (%) [11]: 75%
- Population Fragmented Nuclei (%) [11]: 29%
- Population Healthy Nuclei (%) [11]: 30%
- Population Hoechst High Intensity Objects (%) [11]: 52%
- Population Membrane Permeable-Phenotype (%) [11]: 0%
- Population Mitochondria Different-Phenotype (%) [11]: 88%
- Population Mitotic Cells (%) [11]: 24%
- Population Normal (%) [11]: 47%
- Population Pyknosed Nuclei (%) [11]: 40%
- Population Tubulin-Different-Phenotype (%) [11]: 58%
- Total Cell Count [11]: 235
- Population Apoptotic (%) [12]: 61%
- Population Fragmented Nuclei (%) [12]: 31%
- Population Hoechst High Intensity Objects (%) [12]: 60%
- Population Mitochondria Different-Phenotype (%) [12]: 92%
- Population Mitotic Cells (%) [12]: 38%
- Population Normal (%) [12]: 40%
- Population Pyknosed Nuclei (%) [12]: 37%
- Population Tubulin-Different-Phenotype (%) [12]: 64%
- Total Cell Count [12]: 205
